Most compounds without a hit are left out; they make up all but 2.3% or so of the library.
TRPC4 act: activators of mouse TRPC4 channel, primary screen, Fluo4 calcium, HEK293 TRPC4beta/mu-opioid cells; Short transient receptor potential channel 4 (Mus musculus), Q9QUQ5; B-score at 10 µM; Fluo4 calcium fluorescence; stronger effect = higher value; actives 0.49% (n = 310,000);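 active = B-score above 5 SD of library B-scores, and initial fluorescence ratio not above library mean plus 5 SD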;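 also: positive B-score marks a calcium rise read as TRPC4 activation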
Target sequence (Q9QUQ5 whole entry, looked up): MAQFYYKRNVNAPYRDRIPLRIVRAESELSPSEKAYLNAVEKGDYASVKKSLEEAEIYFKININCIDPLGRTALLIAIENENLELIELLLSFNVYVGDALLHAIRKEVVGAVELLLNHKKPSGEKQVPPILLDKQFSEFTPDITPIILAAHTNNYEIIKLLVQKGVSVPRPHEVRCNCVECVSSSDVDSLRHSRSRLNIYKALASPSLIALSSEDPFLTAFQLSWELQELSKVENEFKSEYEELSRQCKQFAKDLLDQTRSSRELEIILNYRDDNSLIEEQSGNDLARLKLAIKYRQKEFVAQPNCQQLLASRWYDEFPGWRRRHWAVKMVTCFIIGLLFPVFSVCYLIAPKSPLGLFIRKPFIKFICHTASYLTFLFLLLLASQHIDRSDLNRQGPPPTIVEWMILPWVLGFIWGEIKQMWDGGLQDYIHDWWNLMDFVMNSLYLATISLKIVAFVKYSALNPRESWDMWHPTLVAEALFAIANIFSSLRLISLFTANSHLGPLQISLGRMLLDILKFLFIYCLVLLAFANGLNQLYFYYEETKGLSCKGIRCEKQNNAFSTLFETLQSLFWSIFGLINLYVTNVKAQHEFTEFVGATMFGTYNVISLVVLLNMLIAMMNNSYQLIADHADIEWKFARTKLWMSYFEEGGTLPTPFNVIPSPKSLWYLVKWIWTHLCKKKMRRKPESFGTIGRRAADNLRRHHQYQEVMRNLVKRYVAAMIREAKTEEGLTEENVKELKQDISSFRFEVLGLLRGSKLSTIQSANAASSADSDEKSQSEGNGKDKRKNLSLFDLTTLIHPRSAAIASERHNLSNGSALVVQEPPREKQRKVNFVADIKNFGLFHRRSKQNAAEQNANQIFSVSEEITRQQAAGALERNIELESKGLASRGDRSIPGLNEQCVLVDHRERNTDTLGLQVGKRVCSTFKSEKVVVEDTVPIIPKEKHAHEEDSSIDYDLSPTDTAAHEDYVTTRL
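Test system: HEK293 cells stably co-expressing mouse TRPC4beta and mu-opioid receptor | Schedule: Fluo4 dye loading 45 min at room temperature, 110 s recording | Measured by: Kinetic Fluo4 calcium fluorescence, 5 s baseline at 1 Hz | Evaluation: B score of integrated ratio | Controls: Buffer (low) and maximal DAMGO (high)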
TRPC4 potent: positive allosteric modulators of TRPC4, primary screen, cell-based, mouse TRPC4beta, HEK293 mu-opioid, Fluo-4 calcium | actives 0.42% (n = 310,000) | B-score at 10 µM | Short transient receptor potential channel 4 (Mus musculus), Q9QUQ5 | AID 2227, 2009 | DAMGO EC20, Fluo-4 Ca2+ flux; stronger effect = higher value;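 active = B-score of calcium response area above 5 SD of library B-scores, with initial fluorescence ratio within 5 SD of library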;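 also: B-score of integrated fluorescence ratio over time as area under calcium response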
TRPC6 activator: mouse TRPC6 channel activators, primary screen, cell-based, HEK293, membrane potential dye | Short transient receptor potential channel 6 (Mus musculus), Q61143 | HEK293-TRPC6 membrane potential dye fluorescence; stronger effect = higher value | B-score at 10 µM | actives 0.13% (n = 310,000);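 active = B-score of the integrated fluorescence ratio above library mean plus 3 SD, and starting fluorescence ratio within library mean plus 5 SD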;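 also: higher score means more depolarization so channel activation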
TRPC4 inh: inhibitors of mouse TRPC4 channel, primary screen, Fluo4 calcium, HEK293 TRPC4beta/mu-opioid cells; Short transient receptor potential channel 4 (Mus musculus), Q9QUQ5; DAMGO-evoked Fluo4 calcium flux; stronger effect = lower value; B-score at 10 µM; actives 0.39% (n = 300,000);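 active = B-score over 3 SD under the library average, no early fluorescence shift, positive overall ratio signal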
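Material: HEK293 cells with stable TRPC4beta plus mu-opioid receptor expression; probe or stimulus: DAMGO in two steps, submaximal then maximal; technique: Fluo4 calcium fluorescence by kinetic imaging, 5 s 1 Hz baseline; measure: integrated fluorescence ratio relative to baseline, converted to per-well B score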
TRPC6 inhibitor: mouse TRPC6 channel inhibitors, primary screen, cell-based, HEK293, membrane potential dye. Short transient receptor potential channel 6 (Mus musculus), Q61143. ACh-evoked depolarization; stronger effect = lower value. B-score at 10 µM. actives 1.1% (n = 310,000);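 active = B-score under library mean minus 3 SD, initial fluorescence not abnormally high, positive integrated signal ratio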;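 also: B-score derived from integrated fluorescence ratio over the kinetic read; more negative B-score means stronger inhibition of depolarization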
TRPC4 sel inh 2: mouse TRPC4 off-target activity of TRPC6 inhibitors, second screen; shares compounds with TRPC6 inhibitor; HEK293 TRPC4/MOR, membrane potential dye fluorescence; channel activated by saturating DAMGO dose; inhibition, % at 10 µM; actives 42% (n = 920);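 active = compounds whose fluorescence signal differed from control wells by over 3 SD, either direction, in both duplicate plates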
TRPC4 spec: mouse TRPC4 modulation by TRPC6 hits, confirmation, selectivity assay for TRPC6 inhibitor project, cell-based, HEK293 TRPC4/mu-opioid, membrane potential dye; shares compounds with TRPC6 inhibitor; membrane potential fluorescence; activity change, negative = inhibition, % at 10 µM; actives 61% (n = 920);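 active = rise or fall in signal beyond 3 SD of buffer-only wells in both replicate plates, either sign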;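 also: integrated kinetic ratio of fluorescence range over baseline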
HEK293 MPD ctr 2-1: nonspecific membrane potential effects, parental HEK293, confirmation, counter-screen for TRPC6 inhibitor project, cell-based, second counter screen; signal change vs control, % at 10 µM; parental HEK293 membrane potential dye fluorescence; maximal acetylcholine challenge after compound addition; AID 2779, 2010; actives 31% (n = 920); shares compounds with TRPC6 inhibitor;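 active = membrane potential signal moving either way by over 3 SD of the maximum-effect control, in both duplicate plates, meaning non-specific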
HEK293 MPD ctr-1: membrane potential modulation in parental HEK293, confirmation, counter-screen for TRPC6 inhibitor project, cell-based; shares compounds with TRPC6 inhibitor; parental HEK293 membrane potential dye fluorescence; membrane potential signal change, % at 10 µM; actives 60% (n = 920); AID 2780, 2010;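 active = membrane potential signal shifting up or down by more than 3 SD of buffer-only wells, on both duplicate plates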
HEK293 MPD ctr-2: parental HEK293 membrane potential modulation, confirmation, counter-screen for TRPC6 modulator project, cell-based; shares compounds with TRPC6 inhibitor; membrane potential dye fluorescence; membrane potential signal change, % at 10 µM; actives 51% (n = 2,400);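 active = membrane potential signal moves up or down beyond 5 SD from buffer-only wells, on both duplicate plates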
HEK293 MPD ctr 2-2: parental HEK293 nonspecific activity of TRPC6 modulators, second screen; shares compounds with TRPC6 inhibitor; membrane potential dye fluorescence; after compound, maximal acetylcholine stimulation; actives 14% (n = 2,400); inhibition, % at 10 µM;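 active = membrane potential signal drops by more than 5 SD from the mean control signal, in both duplicate plates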;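 also: plate controls were acetylcholine ECmax control wells for no effect and buffer only wells for full effect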
TRPC4/MOR mod: TRPC4 modulation by TRPC6 hit compounds, confirmation, selectivity assay for TRPC6 modulator project, cell-based, HEK293 TRPC4/mu-opioid, membrane potential dye, mouse. shares compounds with TRPC6 inhibitor. membrane potential fluorescence. actives 69% (n = 2,400). percent change from control (negative = decrease, positive = increase), % at 10 µM. AID 488927, 2010;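 active = membrane potential signal moved up or down beyond 5 SD of buffer control wells, in both duplicate plates, actives on both sides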;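 also: plate controls were assay buffer wells for no effect and DAMGO maximal-effect wells for full effect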
TRPC4/MOR inh 2: mouse TRPC4 off-target activity of TRPC6 modulators, second screen | shares compounds with TRPC6 inhibitor | HEK293 TRPC4/mu-opioid, membrane potential dye fluorescence; stimulated with maximal-effect DAMGO | inhibition, % at 10 µM | actives 55% (n = 2,400) | AID 488928;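 active = drop in membrane potential signal beyond 5 SD of the control wells in both duplicate plates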;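 also: TRPC4 counter screen for TRPC6 hits run under conditions tuned for TRPC6 not TRPC4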
TRPC6 block conf: mouse TRPC6 channel inhibitors, confirmation, HEK293 cells, membrane potential dye, duplicate; shares compounds with TRPC6 inhibitor; ACh-evoked depolarization; inhibition, % at 10 µM; actives 43% (n = 3,300); AID 488960, 2010;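 active = fluorescence ratio falls more than 5 SD below the full-stimulation control mean, in both duplicate runs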;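 also: integrated fluorescence ratio of peak minus minimum over baseline after agonist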
TRPC6 act confirm: mouse TRPC6 channel activators, confirmation, HEK293 cells, membrane potential dye, duplicate | shares compounds with TRPC6 inhibitor | HEK293-TRPC6 membrane potential dye fluorescence, FDSS | activation, % at 10 µM | actives 11% (n = 2,800) | AID 488961, 2010;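 active = ratio signal rise beyond 5 SD above unstimulated control wells' mean, seen in both duplicate runs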;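 also: plate controls were buffer EC0 wells for no effect and acetylcholine ECmax response for full effect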
* = called active by the depositor; i = inactive; nt = not tested or not shown; + = active, no number.

SMILES | TRPC4 act | TRPC4 potent | TRPC6 activator | TRPC4 inh | TRPC6 inhibitor | HEK293 MPD ctr-2 | HEK293 MPD ctr 2-2 | TRPC4/MOR mod | TRPC4/MOR inh 2 | TRPC6 block conf | TRPC6 act confirm | others
CN1C(=O)c2ccc(C(=O)Nc3ccccc3O)cc2C1=O | i | i | i | i | i | nt | nt | nt | nt | nt | nt
COC(=O)c1ccc(SCC(=O)NCc2ccccc2)c([N+](=O)[O-])c1 | i | i | i | i | i | nt | nt | nt | nt | nt | nt
CCOC(=O)c1c(C)[nH]c(C(=O)OCc2csc(CC(=O)Nc3ccccc3C)n2)c1C | i | i | i | i | i | nt | nt | nt | nt | nt | nt
CCOC(=O)c1c(NC(=O)COC(=O)c2ccccn2)sc(C(=O)N(C)C)c1C | i | i | i | i | i | nt | nt | nt | nt | nt | nt
CCOC(=O)c1cnc2c(CC)cccc2c1NCCCN1CCOCC1 | i | i | i | i | i | nt | nt | nt | nt | nt | nt
CN(C(=O)CSc1nnc(CN2CCCC2)n1Cc1ccccc1)c1ccccc1 | i | i | i | i | i | nt | nt | nt | nt | nt | nt
COc1ccc(/C=N/Nc2nc(N3CCCC3)nc(N3CCCC3)n2)cc1O | i | i | i | i | -5.5* | i | i | i | i | i | i
O=C(c1cccnc1)c1ncc(C(F)(F)F)cc1Cl | i | i | i | i | i | nt | nt | nt | nt | nt | nt
CN1CCC(NC(=O)c2ccncc2)CC1 | i | i | i | i | i | nt | nt | nt | nt | nt | nt
O=c1c2ccccc2nc(SCCN2CCCCC2)n1CCc1ccccc1 | i | i | i | i | -7.85* | nt | nt | nt | nt | 67.8%* | i | TRPC4 sel inh 2=41.5%*;TRPC4 spec=i;HEK293 MPD ctr 2-1=i;HEK293 MPD ctr-1=i
COc1cccc(CCNC(=O)c2cc(COc3c(F)cccc3F)on2)c1 | i | i | i | i | i | nt | nt | nt | nt | nt | nt
O=C1Nc2ccccc2C12Nc1ccccc1-c1nc3ccccc3n12 (stereo unspecified) | i | i | i | i | i | nt | nt | nt | nt | nt | nt
CCOC(=O)c1ccc(NC(=O)CCC2COc3ccccc3O2)cc1 (stereo unspecified) | i | i | 20.1* | i | i | i | i | i | i | nt | 135.5%*
CN1CCN(C2Cc3cc(F)ccc3Sc3ccc(Cl)cc32)CC1 (stereo unspecified) | i | i | i | i | -5.28* | i | i | 21.0%* | 47.0%* | 48.5%* | nt
CC(C)N(c1ccccc1)c1ccc(NC(=S)NCCN(C)C)cc1 | i | i | i | i | -6.56* | i | i | i | 40.5%* | 46.5%* | i
CCN1CCN(c2cc(C)c3cc(NC(=O)c4ccc(Br)o4)ccc3n2)CC1 | i | i | i | -6* | -5.45* | i | i | -11.5%* | 42.5%* | i | i
COc1ccc(NC(=O)CSCc2cc(=O)n3c(C)csc3n2)cc1 | i | i | i | i | i | nt | nt | nt | nt | nt | nt
CN1CCN(CC(O)COc2ccc(Cl)cc2)CC1 (stereo unspecified) | i | i | i | i | i | nt | nt | nt | nt | nt | nt
CCOC(=O)CNC(=S)N(Cc1ccco1)Cc1ccccc1Cl | i | i | i | i | -5.78* | i | i | 11.5%* | i | i | i
CCOC(=O)c1c(C)n(-c2ccccc2)c2ccc(O)c(CN(C)C)c12 | i | i | i | i | -6.51* | -90.5%* | i | -17.5%* | 65.0%* | 69.0%* | i
CC(C)(C)C(=O)/C=c1\s/c(=C\c2ccc(-c3ccc([N+](=O)[O-])cc3)o2)c(=O)n1CC(=O)NC(N)=O | 62* | 21* | 57.3* | i | i | + | i | 348.0%* | i | i | 418.0%*
CC(C)COc1ccc(Br)cc1CNC(C)(C)C | i | i | i | i | -8.84* | 584.0%* | 120.0%* | 127.5%* | 83.0%* | 105.5%* | nt
O=C(O)C(Cc1ccccc1)N1C(=O)c2c(Cl)c(Cl)c(Cl)c(Cl)c2C1=O (stereo unspecified) | i | i | i | i | i | nt | nt | nt | nt | nt | nt
S=C(NCCN1CCOCC1)N/N=C/c1c2ccccc2cc2ccccc12 | i | i | i | i | -5.15* | 260.0%* | i | -22.5%* | i | i | i
CCN(CC)CCCNC(=O)CCC(=O)Nc1ccc2nc(N3CCC(C)CC3)cc(C)c2c1 | i | i | i | i | -6.08* | 135.5%* | i | 22.5%* | i | i | nt

Compound activity from PubChem.
